Consider 167 variants from the RNAGym collection of RNA variant scans (doi:10.1126/science.aae0568).

B1: tRNA (parent)
chain: GUUCCGUUGGCGUAAUGGUAACGCGUCUCCCUCCUAAGGAGAAGACUGCGGGUUCGAGUCCCGUACGGAACG

Fewer inactive variants are shown than the library holds. Bounds are passed on as bounds.

In the series the parent is B1. The experiment in a line: yeast fitness relative to wild type (ratio to wild type); higher = fitter; tRNA-Arg(CCU), competitive growth, 37 C, YPD. The essentials:
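Genotype frequency changes were the basis for Darwinian fitness relative to wild type. The frequencies came from 100-nucleotide paired-end sequencing of gene amplicons from the start population and each end population of pooled yeast strains with tRNA-Arg(CCU) gene variants at the native locus. Competition ran in YPD at 37°C for 24 hours in six replicates, genotypes needed ≥ 100 starting reads, and estimates < 0.5 were set to 0.5.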
A20U C31G C55G A57U: the yeast fitness is at most 0.5. The same measure for A20U C61A: 0.646; for A20U C61G: 0.712; for A21C A45U G52C: 0.581. Consider A20U G50A G68C, for which the yeast fitness was at most 0.5. Next, A20U G63C: 0.649; A20G U54G C66G: at most 0.5. Consider A21C A36C G56A, for which the yeast fitness came out at 0.562. Next, A21C A45C: 0.73; A20G U47C U54G C66G: at most 0.5; A20U C31A C33G G56A: at most 0.5. As for A21C C22U G38C A40C, the yeast fitness is at most 0.5.

A20G U54C: the yeast fitness was determined as 0.719. The same measure for A21C A42G A69C A70G: 0.543; for A21C A37C A69U: at most 0.5. In the case of A20U C33U A43G U64C, the yeast fitness was at most 0.5. Regarding A21C C27A C49G, the yeast fitness is 0.54. Next, A20U C31G C55G C60G C66U A70U: at most 0.5. As for A20U U32A G67C, the yeast fitness was determined as 0.543. With A20U G38C G50C A65C, the yeast fitness is at most 0.5.

As to A20U G50A U59C, the yeast fitness is 0.619. The same measure for A21C C27G G39C: at most 0.5; for A20U C55U A57C: at most 0.5. Next, A20U C24G C31A G58C: 0.504. In the case of A20U C46U A69G, the yeast fitness stood at 0.893.

In the case of A20U G25C A37G C60G C61G, the yeast fitness stood at 0.561. Next, A20U U35C G44C: 0.592; A20U A40G A57G: 0.67; A20U G23A C49U: 0.609.

As for A20G G25A C49U, the yeast fitness turned out to be 0.781. The same measure for A20U A21C: 0.651. As to A20U A21G, the yeast fitness turned out to be 0.947. Regarding A20U A36G A70U, the yeast fitness amounted to 0.626. The same measure for A20G U47C G58U A65U: at most 0.5. The same measure for A20U C66A: 0.612. The same measure for A21C C24A G39A: at most 0.5.

Consider A20U C31G, for which the yeast fitness was 0.865. Take A20U C22G A40G A70U: the yeast fitness was at most 0.5. Next, A20U G38C A45C C60G: at most 0.5; A20G C46U G50C C61A: 0.572. Next, A20U G41C: 0.753. The same measure for A20G C49A A65G: 0.619. On to A20U C30G C33A G50A G52A C60U C61G G67A, for which the yeast fitness is at most 0.5. Regarding A20U C33A G44A C62U, the yeast fitness is at most 0.5. Next, A20G C46U: 0.942.

In the case of A20G C49U U53G A65G, the yeast fitness was at most 0.5. Next, A21C C27G: 0.537; A21C C27U: 0.774; A20U A36G C55G: 0.579. With A20U C46G G51C C61U, the yeast fitness is at most 0.5.

As for A20U G48C U53C G68C, the yeast fitness is at most 0.5.

Turning to A20U U64G, the yeast fitness stood at 0.725. Next, A20U C34G A36C C55U: 0.528. The same measure for A20G C34A A57U: at most 0.5. For A20G C61A, the yeast fitness was 0.706.

On to A20G U26C G39A G50A, for which the yeast fitness is at most 0.5. The same measure for A20U G25C U35C C60G: at most 0.5. For the variant A20G G52C, the yeast fitness came out at 0.613. Take A20U U32A C66U: the yeast fitness was 0.554.

On to A20G C31U G41C A43C C60G, for which the yeast fitness is at most 0.5. Next, A21C C24G U32A A42C A65U: 0.543.

In the case of A21C C24U U32A C62G G63A, the yeast fitness was at most 0.5.

On to A20U U26A C62U, for which the yeast fitness was found to be 0.542.

Regarding A20U G39C A40G C49U C55G, the yeast fitness is at most 0.5. Next, A20U G25A G67U: 0.673. The same measure for A20U G50C: 0.638; for A20U A45C G52C: 0.568; for A20U A57U: 0.762. Next, A20U C60G: 0.691; A20U A65C: 0.823. For the variant A20U C34G G38C, the yeast fitness was at most 0.5. As to A20G C31U A69C, the yeast fitness was determined as 0.833. Consider A21C A57U C62U, for which the yeast fitness is at most 0.5. The same measure for A20G G51C G67A: 0.534. The same measure for A20G C34A: 0.69. Next, A20G U35A A37G A43U A45C: at most 0.5; A20U G25C A37G C60G C61G A70U: at most 0.5; A20U G23A A36U: 0.515.

For A20U C31U C62A A69U, the yeast fitness was at most 0.5.

For A20U C33A G41C, the yeast fitness is at most 0.5. As to A21C C27G U28A C29U C34U, the yeast fitness came to 0.525.

A20U C30G A69U: the yeast fitness worked out at 0.59. Next, A20U A42C G48A: 0.543; A20U U54C G63U: at most 0.5; A21C A45C C49U: 0.582. Regarding A20G C49U A69C, the yeast fitness was 0.786. As for A20G U47A U53A, the yeast fitness was at most 0.5. As for A20U C24U A42C C62G, the yeast fitness was found to be 0.735. The same measure for A20U A42U G67A G68C: at most 0.5. For A20G C34G A37C C66U, the yeast fitness is at most 0.5. Next, A20U A36U G44C: at most 0.5. In the case of A21C A45G G63C C66U, the yeast fitness is at most 0.5. A21C C22G U32A G56C: the yeast fitness is at most 0.5.

Consider A20U U47G, for which the yeast fitness was 0.611. The same measure for A20U A70C: 0.977; for A21C C27G U28A C29U C34U C62U G63C: at most 0.5; for A20U U32C A43G: 0.659. Next, A21C C22G G38C: 0.52; A20U C62U A69C: 0.686; A20U C29G A37G G44A G63A: at most 0.5. Next, A20G U32G: 0.672; A20G U32C: 0.949. Regarding A20G U26A A70U, the yeast fitness was found to be 0.717. Next, A21C A45C C62G A65C: 0.574. The same measure for A20U U28A C31U C55G A57C: at most 0.5; for A21C C27A U28A A45G A69C: at most 0.5; for A21C A37G C49A C60G C66A: at most 0.5. Next, A20U G38A A57U: at most 0.5; A20U C27U: 1.05; A20U C27A: 0.717.

On to A20U A37C U53A, for which the yeast fitness is 0.682.

For the variant A20U G25C C49G A65C A70U, the yeast fitness was at most 0.5. Next, A21C C24A C49U: at most 0.5; A20G C46U G63A: 0.82. In the case of A20G C55G C61U, the yeast fitness was found to be 0.534. Turning to A20U G41C G56C, the yeast fitness was 0.574.

With A20U A43U C55A U64A, the yeast fitness is at most 0.5. Regarding A20G C34G G41C G52A, the yeast fitness is at most 0.5. The same measure for A21C C22A C29U C49G: at most 0.5. As to A21C C24U C46U C60U, the yeast fitness is at most 0.5. Next, A20U C22G A40G C66U: at most 0.5; A21C A37U A42U C46G U47G: 0.534; A20G U26C A65C: 0.704. With A21C C22U C31U C33U C62A, the yeast fitness came to 0.61. As for A20U G25C, the yeast fitness came to 0.885. Next, A20U G23C U53A C55U: at most 0.5.

On to A20G C33U G52A G63A, for which the yeast fitness turned out to be 0.707. The same measure for A20U G41C C46U C66A: at most 0.5; for A21C C24U U32A G41A C62G: at most 0.5. The same measure for A20G G38A C46U: 0.883; for A20U A42U C61U C66U: at most 0.5.

Consider A20U A21C C27A G41A, for which the yeast fitness was at most 0.5.

In the case of A20G G39C A45C C49G, the yeast fitness was at most 0.5.

Turning to A20U G38C G68U, the yeast fitness was at most 0.5. With A20U C24G C31G G52A C55G C61U, the yeast fitness is at most 0.5. As for A20G G25C C33U C49A U53A G67A, the yeast fitness is at most 0.5.

A20U G51C A65G: the yeast fitness is at most 0.5. Next, A20G C34A A42U G58A C62U G63A: 0.583; A20U G23A A36U A65U: at most 0.5. Next, A20G C62U: 1.05. The same measure for A20U C31G A36C A45G A70U: at most 0.5; for A20G U47C: 0.947; for A21C A37C C55A G58A: 0.515.

For A20G G23C C31G G50A, the yeast fitness is at most 0.5. With A20U C29G C49G G63C, the yeast fitness was determined as 0.543. Next, A20U G68U: 0.792; A20U A45C A65C: 0.63; A21C C22U C31U C33U: at most 0.5. With A20G C60G G68A, the yeast fitness was at most 0.5.

A20G G38U A43C A57U: the yeast fitness was at most 0.5. The same measure for A20U A37U U59C: 0.675; for A21C A36C U47A C62G: at most 0.5; for A20U C31U G56A A69C: at most 0.5. Consider A20U A40U A69U, for which the yeast fitness was found to be 0.73. Regarding A20G C34G A42C A43U, the yeast fitness stood at 0.604. In the case of A20G G48A C49G, the yeast fitness was 0.635.

As for A20U A36C C60A, the yeast fitness was at most 0.5. A20U A37C A43U: the yeast fitness was 0.59. Regarding A20U G68A A69C, the yeast fitness worked out at 0.639.

As for A20U G48A, the yeast fitness stood at 0.922. As for A20G C60G C66G A69G, the yeast fitness came to 0.554. Regarding A20U C34A G58C C62A A69C, the yeast fitness is at most 0.5.

Take A20U U28C: the yeast fitness is 0.934. Take A21C C22G: the yeast fitness stood at 0.564. Next, A21C C22U: 0.664; A20U A21G C22A C49G: at most 0.5.

As for A20U C46U C55G, the yeast fitness came out at 0.539.
